According to ChEMBL document CHEMBL3351301, “Synthesis of triazole Schiff bases: novel inhibitors of nucleotide pyrophosphatase/phosphodiesterase-1” (Bioorg Med Chem, 2014):
The source made the active and inactive calls. The rule behind the calls is not given here.

What was measured:
[1] = Cytotoxicity against human PC3 cells; format: functional, cell-based; conditions: PC-3
[2] = Inhibition of snake venom NPP1 using bis(p-nitrophenyl)phosphate preincubated for 30 mins by spectrophotometry; set-up: species or system Serpentes
Method in brief: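 Snake venom PDE1/NPP1 at 7.42 × 10^-4 units, dissolved in cold deionized water. Assay in 33 mM Tris-HCl pH 8.8 with 30 mM magnesium acetate cofactor. Preincubated 30 min at 37 °C, then started with 0.33 mM bis(p-nitrophenyl)phosphate (total). p-Nitrophenol release read at 410 nm. Initial rates taken as Vmax/min and % inhibition calculated against control. Triplicates; IC50 derived by enzyme-kinetics fitting.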

[3] = target: Carbonic anhydrase (Homo sapiens) (UniProt P00918+P43166+P00915+P07451+P23280+O43570+Q9ULX7+Q16790+P22748+Q8N1Q1+Q9Y2D0+P35218); assay: Inhibition of carbonic anhydrase (unknown origin); format: protein assay

O=[N+]([O-])c1ccc(/C=N/c2nnc[nH]2)cc1
IC50 [1]: > 30 µM | IC50 [2]: Not Active

Oc1ccccc1/C=N/c1nnc[nH]1
IC50 [1]: > 30 µM | IC50 [2]: Not Active

Oc1cc(O)c(/C=N/n2cnnc2)c(O)c1
IC50 [1]: > 30 µM | IC50 ([2]; read-out: IC50): 1160 µM

Oc1ccc(/C=N/n2cnnc2)cc1
IC50 [1]: > 30 µM | IC50 [2]: Not Active

Oc1c(Cl)cc(Cl)cc1/C=N/c1nc[nH]n1
IC50 [1]: > 30 µM | IC50 [2]: Not Active

CCOc1ccc(/C=N/c2nnc[nH]2)c(O)c1
IC50 [1]: > 30 µM | IC50 [2]: Not Active

COc1ccc(/C=N/c2nnc[nH]2)cc1OC
IC50 [1]: > 30 µM | IC50 [2]: Not Active

CSc1ccc(/C=N/c2nnc[nH]2)cc1
IC50 [1]: > 30 µM | IC50 [2]: Not Active

Clc1ccc(/C=N/c2nnc[nH]2)c(Cl)c1
IC50 [1]: > 30 µM | IC50 [2]: Not Active

CCOc1ccc(/C=N/n2cnnc2)cc1
IC50 [1]: > 30 µM | IC50 [2]: Not Active

COc1cccc(/C=N/n2cnnc2)c1O
IC50 [1]: > 30 µM | IC50 [2]: Not Active

Oc1cccc(/C=N/n2cnnc2)c1
IC50 [1]: > 30 µM | IC50 [2]: Not Active

CCOc1cccc(/C=N/n2cnnc2)c1O
IC50 [1]: > 30 µM | IC50 [2]: Not Active

COc1cccc(/C=N/c2nnc[nH]2)c1O
IC50 [1]: > 30 µM | IC50 [2]: Not Active

Oc1ccc(Cl)cc1/C=N/n1cnnc1
IC50 [1]: > 30 µM | inhibition [3]: inactive | IC50 ([2]; read-out: IC50): 251 µM

Oc1c(Br)cc(Br)cc1/C=N/c1nnc[nH]1
IC50 [1]: > 30 µM | IC50 [2]: Not Active

CN(C)c1ccc(/C=N/c2nnc[nH]2)cc1
IC50 [1]: > 30 µM | inhibition [3]: inactive | IC50 ([2]; read-out: IC50): 132 µM

Oc1ccccc1/C=N/n1cnnc1
IC50 [1]: > 30 µM | IC50 [2]: Not Active

Oc1ccc(Br)cc1/C=N/n1cnnc1
IC50 [1]: > 30 µM | IC50 ([2]; read-out: IC50): 405 µM

Oc1cccc(/C=N/n2cnnc2)c1O
IC50 [1]: > 30 µM | inhibition [3]: inactive | IC50 ([2]; read-out: IC50): 153 µM

Cc1ccc(O)c(/C=N/c2nnc[nH]2)c1
IC50 [1]: > 30 µM | IC50 [2]: Not Active

COc1ccc(/C=N/n2cnnc2)cc1
IC50 [1]: > 30 µM | IC50 [2]: Not Active

O=C(O)CN(CCN(CC(=O)O)CC(=O)O)CC(=O)O [EDETIC ACID]
IC50 ([2]; read-out: IC50): 278 µM

CSc1ccc(/C=N/n2cnnc2)cc1
IC50 [1]: > 30 µM | IC50 [2]: Not Active

COc1ccc(/C=N/n2cnnc2)cc1OC
IC50 [1]: > 30 µM | IC50 [2]: Not Active

Brc1ccc(/C=N/n2cnnc2)cc1
IC50 [1]: > 30 µM | IC50 ([2]; read-out: IC50): 823 µM
